The source of these data is publication PMC8548355 (Medicinal Chemistry Research, 2021).

Values after ≈ are worked out from the molar mass of the structure shown.

Assay [1] concerns S. aureus ATCC 29213. Nature of the assay: Drug interaction of 22 with FDA-approved drugs, checkerboard method. To be noted: Staphylococcus aureus, ATCC29213, 24 h, read-out: MIC (drug alone). Format: cell-based, Staphylococcus aureus.
For another assay, the system named is VRSA VRS 1. As to the kind of experiment: MIC against clinical VRSA isolate VRS 1. Conditions: Staphylococcus aureus, read-out: MIC against VRSA VRS 1. It counts as cell-based.
The subject of a further assay is VRSA VRS 12. Nature of the assay: MIC against clinical VRSA isolate VRS 12. It counts as cell-based. Conditions: Staphylococcus aureus, read-out: MIC against VRSA VRS 12.
The next assay has as its system MRSA NRS 10186. As to the kind of experiment: MIC against clinical MRSA isolate NRS 10186. Format: cell-based. To be noted: Staphylococcus aureus, MRSA|NRS10186, read-out: MIC against MRSA NRS 10186.
Assay [2] deals with clinical MDR S. aureus isolates (MRSA and VRSA). Nature of the assay: MIC against clinical MDR S. aureus isolates, whole panel. It counts as cell-based, Staphylococcus aureus. Conditions: nine MRSA and three VRSA strains.
The subject of a further assay is VRSA VRS 4. Nature of the assay: MIC against clinical VRSA isolate VRS 4. Format: cell-based. Conditions: Staphylococcus aureus, read-out: MIC against VRSA VRS 4.
For another assay, the system named is E. coli ATCC 25922. As to the kind of experiment: MIC by broth microdilution against E. coli ATCC 25922. It counts as cell-based. Conditions: Escherichia coli, ATCC25922, read-out: MIC against E. coli ATCC 25922.
A further assay deals with MRSA NRS 10198. Nature of the assay: MIC against clinical MRSA isolate NRS 10198. It counts as cell-based. Conditions: Staphylococcus aureus, MRSA|NRS10198, read-out: MIC against MRSA NRS 10198.
In the next assay the test system is K. pneumoniae BAA 1705. As to the kind of experiment: MIC by broth microdilution against K. pneumoniae BAA 1705. It counts as cell-based. To be noted: Klebsiella pneumoniae, BAA1705, read-out: MIC against K. pneumoniae BAA 1705.
A further assay deals with MRSA NRS 10192. Nature of the assay: MIC against clinical MRSA isolate NRS 10192. It counts as cell-based. Conditions: Staphylococcus aureus, MRSA|NRS10192, read-out: MIC against MRSA NRS 10192.
Assay [3] has as its system S. aureus ATCC 29213. Nature of the assay: MIC by broth microdilution against S. aureus ATCC 29213. Conditions: Staphylococcus aureus, ATCC29213, read-out: MIC against S. aureus ATCC 29213, broth microdilution, 37 °C, 16–18 h. Format: cell-based, Staphylococcus aureus.
The test system of the next assay is MRSA NRS 10191. Nature of the assay: MIC against clinical MRSA isolate NRS 10191. It counts as cell-based. To be noted: Staphylococcus aureus, MRSA|NRS10191, read-out: MIC against MRSA NRS 10191.
Another assay concerns A. baumannii BAA 1605. Nature of the assay: MIC by broth microdilution against A. baumannii BAA 1605. Format: cell-based. To be noted: Acinetobacter baumannii, BAA1605, read-out: MIC against A. baumannii BAA 1605.
Assay [4] concerns S. aureus ATCC 29213 pre-formed biofilm. As to the kind of experiment: Activity against pre-formed S. aureus biofilm. Format: cell-based, Staphylococcus aureus. Conditions: 10× MIC, 24 h treatment, S. aureus ATCC 29213, compared to comparators. The method, boiled down: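 Overnight culture in 1% TSB, shaken at 180 RPM at 37 °C, diluted 1:100 in fresh TSB. Biofilm grown statically for 48 h at 37 °C under an adhesive foil lid for low oxygen. Planktonic cells removed with three PBS (pH 7.4) rinses. Refilled with TSB containing test compound, 24 h at 37 °C. Washed, heat-fixed at 60 °C for 1 h, stained with 0.06% crystal violet for 10 min, eluted with 30% acetic acid, absorbance read at 600 nm.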

The next assay relates to MRSA NRS 10119. As to the kind of experiment: MIC against clinical MRSA isolate NRS 10119. It counts as cell-based. To be noted: Staphylococcus aureus, MRSA|NRS10119, read-out: MIC against MRSA NRS 10119.
For a further assay, the system named is MRSA NRS 10194. As to the kind of experiment: MIC against clinical MRSA isolate NRS 10194. Format: cell-based. To be noted: Staphylococcus aureus, MRSA|NRS10194, read-out: MIC against MRSA NRS 10194.
A further assay deals with MRSA NRS 10100. As to the kind of experiment: MIC against clinical MRSA isolate NRS 10100. It counts as cell-based. Conditions: Staphylococcus aureus, MRSA|NRS10100, read-out: MIC against MRSA NRS 10100.
Assay [5] concerns S. aureus ATCC 29213. As to the kind of experiment: Time–kill kinetics. It counts as cell-based, Staphylococcus aureus. To be noted: 24 h. The method, boiled down:
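Bacteria diluted to ~10^6 cfu/mL and exposed to test compound at 1× and 10× MIC, with controls, at 37 °C for 24 h. Samples taken at 1, 6 and 24 h, serially diluted ten-fold in PBS, and spread on MHA. Plates incubated at 37 °C for 24 h and colonies counted. Surviving cfu/mL plotted against time with and without compound.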

In the next assay the test system is MRSA NRS 10193. Nature of the assay: MIC against clinical MRSA isolate NRS 10193. It counts as cell-based. To be noted: Staphylococcus aureus, MRSA|NRS10193, read-out: MIC against MRSA NRS 10193.
Another assay relates to MRSA NRS 10129. Nature of the assay: MIC against clinical MRSA isolate NRS 10129. It counts as cell-based. To be noted: Staphylococcus aureus, MRSA|NRS10129, read-out: MIC against MRSA NRS 10129.
The test system of the next assay is S. aureus. To be noted: similar activity to 20–23; cited from earlier work.

For the compound `O=C(Nc1ccc(Br)c(C(F)(F)F)c1)c1cc(Cl)ccc1O` [Compound 22, 5-Chloro-N-(4ʹ-bromo-3ʹ-(trifluoromethyl)phenyl)-2-hydroxybenzamide], the MIC in the assay on S. aureus ATCC 29213 [1] was 0.5 µg/mL; in the assay on VRSA VRS 1, 0.0312 µg/mL (≈ 0.0791 µM); in the assay with VRSA VRS 12, 0.0625 µg/mL (≈ 0.158 µM); in the assay on MRSA NRS 10186, 0.0625 µg/mL (≈ 0.158 µM); in the assay with VRSA VRS 4, 0.0625 µg/mL (≈ 0.158 µM); with E. coli ATCC 25922, > 64 µg/mL. Moreover, the MIC is 0.0625 µg/mL (≈ 0.158 µM) with MRSA NRS 10198; > 64 µg/mL with K. pneumoniae BAA 1705; 0.0312 µg/mL (≈ 0.0791 µM) in the assay with MRSA NRS 10192; 0.25 µg/mL (≈ 0.634 µM) with S. aureus ATCC 29213 [3]; 0.0625 µg/mL (≈ 0.158 µM) in the assay on MRSA NRS 10191; > 64 µg/mL with A. baumannii BAA 1605. Further, the MIC with MRSA NRS 10119 stood at 0.0312 µg/mL (≈ 0.0791 µM); in the assay with MRSA NRS 10194, 0.0625 µg/mL (≈ 0.158 µM); in the assay on MRSA NRS 10100 it was 0.0625 µg/mL (≈ 0.158 µM); in the assay with MRSA NRS 10193 it was 0.0625 µg/mL (≈ 0.158 µM); with MRSA NRS 10129, 0.0625 µg/mL (≈ 0.158 µM). For the same compound, the “MIC against MRSA and VRSA isolates (range over the panel)” value in [2] is 0.031 to 0.062 µg/mL. Further, the “Reduction in pre-formed biofilm” value in [4] is given as “more significant reduction (P < 0.0005)”. The “Type of killing in time–kill kinetics (in words)” value in the assay with S. aureus ATCC 29213 [5] (1× and 10× MIC) is “concentration-dependent bactericidal activity”. Further, the “cfu reduction in time–kill kinetics” value with S. aureus ATCC 29213 [5] (10× MIC) was ~ 8 log10 cfu/mL.
Consider `O=C(Nc1cc(C(F)(F)F)cc(C(F)(F)F)c1)c1cc(Cl)ccc1O` [IMD0354, N-[3,5-Bis(trifluoromethyl)phenyl]-5-chloro-2-hydroxybenzamide], for which, in the assay with S. aureus, the “MIC (reported)” value was 0.25 µg/mL (≈ 0.652 µM).
